# PMC9868778 (Planta Medica, 2022)
# Several values for one entry are separate records, joined by “and”; a condition that tells them apart may be missing. Equal entries are not always repeated. Where two headings read alike, the source gives them in different places.
# Columns and labels:
# [1] = for transfer across the placental barrier (maternal to fetal circuit): 5 µM added to maternal circuit, 360 min perfusion; for time to steady-state concentration: 5 µM in maternal circuit; for F perfusate (% found): fetal perfusate after 360 min; for F perfusate (% found) / M perfusate (% found): % of initial amount; for M perfusate (% found): maternal perfusate after 360 min; for steady-state concentration, fetal side / steady-state concentration, maternal side: % of initially analyzed concentration in the maternal sample
# [2] = Perfusion system adherence test; assay type: in vitro ADME; conditions: % of initially analyzed concentration, 360 min, 5 µM in PM, n = 3
# Summary of the method: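 No placenta in the chamber; only the maternal circuit was run, for 360 min. Test compound was dissolved directly in perfusion medium at a final 5 µM and run on its own. Quantified by U(H)PLC-MS/MS and expressed as % of the initial maternal concentration. Three independent experiments, mean ± SD.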
# [3] = Fraction unbound in placental homogenate; assay type: in vitro ADME, human; conditions: for fraction unbound at 240 min, 2 µM: human, placental homogenate (5-fold diluted in PBS)
# placental tissue [4] = experiment: Viability and functionality of placental tissue during ex vivo perfusion; parameters: species or system human
# Summary of the method: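 Ex vivo perfusion of human placental cotyledons with 100 mL medium per circuit. Fetal circuit gassed with 95% N2/5% CO2, maternal with 95% air/5% CO2. […] Glucose and lactate were measured by blood gas analyser at the start and end of perfusion; β-hCG and leptin by ELISA. Values were normalized to perfusion time and cotyledon weight; Brown-Forsythe/Welch ANOVA with Dunnett's T3.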
# [5] = system: noradrenaline transporter; conditions: expressed in murine N1 cells ref 23; cited from earlier work
# serotonin transporter = conditions: expressed in murine S6 cells ref 23; cited from earlier work
# placental tissue [6] = experiment: Histopathological evaluation of perfused placental tissue; parameters: species or system human
# Summary of the method: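 Human placental tissue after ex vivo perfusion: sections taken immediately afterwards from the perfused area, the non-perfused area and the transitional area. Fixed in 4% paraformaldehyde ≥24 h, paraffin-embedded, cut at 2–3 µm. Stained with H&E, plus a modified Gram stain (Braun-Brenn) to check for bacterial contamination. Scored for intravascular thrombi, cytotrophoblast vacuolization, hydropic villous changes and villous endothelium viability, compared against non-perfused tissue.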
# 5-HT 1A receptors = conditions: expressed in human CHO cell membranes ref 22; cited from earlier work
# [7] = Stability of compounds in PBS, perfusion medium and placental homogenate; assay type: in vitro ADME, human; conditions: 360 min, 4 °C and 37 °C
# [8] = during 360 min, control perfusions
# [9] = 5 µM, compared with antipyrine control perfusions
# [10] = perfused tissue, individual experiments 1-4
# [11] = perfused tissue, individual experiments 1-4, listed as Protopine
Compound,transfer across the placental barrier (maternal to fetal circuit) [1],time to steady-state concentration [1],F perfusate (% found) [1] [%],M perfusate (% found) [1] [%],adherence to perfusion equipment (compound lost) [2],"fraction unbound at 240 min, 2 µM [3]","steady-state concentration, fetal side [1] [%]","steady-state concentration, maternal side [1]","effect on placental viability and metabolic activity (glucose consumption, lactate production) (placental tissue [4]; [9])",also measured
Cc1cc(=O)n(-c2ccccc2)n1C [antipyrine],readily crossed the placental barrier,approximately 120 min,19.8,22.0,7.4 ± 4.7%,1,–,–,–,time to equilibrium between maternal and fetal circuits ([1]; connectivity control in perfusions with protopine): 120 to 240 min; leptin production (placental tissue [4]; control perfusions): 334.8 pg/g/min; β-hCG production (placental tissue [4]; control perfusions): 95.7 mU/g/min; lactate production (placental tissue [4]; [8]): 0.27 µmol/g/min; total glucose consumption (placental tissue [4]; [8]): 0.39 µmol/g/min
CN(C)CCCC1(c2ccc(F)cc2)OCc2cc(C#N)ccc21 (stereo not drawn) [citalopram],crossed the human placental barrier,approximately 60 min,6.4,11.4,48.4% and 48.4 ± 12.9%,0.21 ± 0.01,11,22%,did not impair placental viability and metabolic activity,–
CN1C(=O)CN=C(c2ccccc2)c2cc(Cl)ccc21 [diazepam],crossed the human placental barrier,approximately 45 min,–,7.9,54.8% and 54.8 ± 12.7%,–,–,–,did not impair placental viability and metabolic activity,"steady-state concentration (side not specified) ([1]; % of initially analyzed concentration, slow decrease until 360 min): 24%"
protopine,rapidly transferred from the maternal to the fetal circuit,–,14.0,23.1,20.4% and 20.4 ± 9.5%,–,~20,approximately 27%,did not impair placental viability and metabolic activity,"inhibition of noradrenaline transporter [5]: inhibitor; inhibition of serotonin transporter (serotonin transporter): inhibitor; transfer across the placental barrier (maternal to fetal circuit) ([1]; listed as Protopine): transferred from the maternal to the fetal circuit; fetal-maternal concentration ratio (FM ratio) ([1]; after 360 min, antipyrine from control perfusions): 0.75; Final recovery (% found) ([1]; sum of fetal and maternal perfusates, sampling and system adherence, 360 min): 71.4 ± 8.6%; damage of placental tissue (endothelium, vascular rupture, thrombi, trophoblast vacuolization) (placental tissue [6]; overall assessment): did not cause apparent damage of placental tissue; Thrombi in vessels of stem villi (placental tissue [6]; [10]): 0%; Thrombi in villous vessels (placental tissue [6]; [10]): 5%; Thrombi in villous vessels (placental tissue [6]; [11]): 1% and 0%; Vacuolated trophoblast in villi (placental tissue [6]; [11]): 0% and 20% and 1% (2×); ligand at 5-HT 1A receptors (5-HT 1A receptors): ligand at 5-HT 1A receptors; stability in PM [7]: slightly less stable; Fraction unbound (fu,hom) ([3]; placental homogenate vs PBS, 2 µM, 240 min, 37 °C, 3 donors): 0.48 ± 0.04; effect on β-hCG and leptin production (placental tissue [4]; [9]): did not inhibit; effect on placental viability and metabolic activity (glucose consumption, lactate production) (placental tissue [4]; 5 µM, compared with antipyrine control perfusions, listed as Protopine): did not affect placental viability or functionality"
